# Screening results from PubChem.
# Shown are actives, neighbours in structure and some others; about 3.1% of the full set was active somewhere.
# ERAP1 HTS inh: human ERAP1 aminopeptidase inhibitors, primary screen, biochemical, single point, plate reader | Endoplasmic reticulum aminopeptidase 1 (Homo sapiens), Q9NZ08 | recombinant ERAP1, Leu-AMC fluorescence, 60 min | inhibition, % at 10.7 µM | hit rate 0.15% among 340,000 | AID 652197, 2013;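 active means mean replicate inhibition of at least 30%, or all replicates individually reaching that 30% level; inactive means mean below 30% and not every replicate reaching it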;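 further: 0% = neutral control wells and 100% = L-leucinethiol positive control wells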
# SIRT5 inh: SIRT5 desuccinylase inhibitors, primary screen, biochemical, fluorescence imaging, single point, set 5 | inhibition, % at 15 µM | hit rate 1.1% among 330,000 | NAD-dependent protein deacylase sirtuin-5, mitochondrial (Homo sapiens), Q9NXA8 | Purified SirT5, succinyl-peptide AMC, trypsin-coupled fluorescence; in the data active means inhibition above about 15%; inconclusive means no clear call, values can overlap the other calls
# Target sequence (Q9NXA8 whole entry, looked up): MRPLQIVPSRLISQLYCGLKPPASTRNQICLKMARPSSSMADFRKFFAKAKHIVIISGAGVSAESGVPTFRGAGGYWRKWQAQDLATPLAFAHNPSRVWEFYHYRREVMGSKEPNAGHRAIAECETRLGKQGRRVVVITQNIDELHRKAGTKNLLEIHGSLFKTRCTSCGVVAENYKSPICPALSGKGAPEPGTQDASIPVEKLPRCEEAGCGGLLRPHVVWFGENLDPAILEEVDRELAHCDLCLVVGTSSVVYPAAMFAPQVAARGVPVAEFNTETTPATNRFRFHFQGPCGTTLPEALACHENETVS
# S100A4 MyoIIA: inhibitors of S100A4-myosin IIA peptide binding, primary screen, biochemical, fluorescence polarization, TAMRA-MyoIIA peptide | inhibition, % at 10.7 µM | hit rate 0.14% among 360,000 | AID 652163, 2013;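 active means mean inhibition of at least 70% across replicates, with every replicate also reaching that level; inconclusive means mean inhibition reaches 70% but some replicates fall short; inactive means mean inhibition below 70%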
# Target sequence (P26447 whole entry, looked up): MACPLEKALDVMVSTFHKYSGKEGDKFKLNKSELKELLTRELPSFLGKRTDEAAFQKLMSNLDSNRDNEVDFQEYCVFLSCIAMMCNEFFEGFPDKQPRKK
#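 Assay system: human S100A4 monomer with TAMRA-labelled myosin IIA peptide / Buffer or medium: Calcium-containing HEPES buffer, pH 7.2 / Reagent: TAMRA-labelled myosin IIA heavy-chain peptide probe, 5 nM / Compound: one dose per compound / Timing: polarization read 5 min after assay mix addition, stable 5–60 min / Benchmarks: neutral control DMSO, positive control TFP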
# Ecoli rRNA inh: reduced GFP signal of wild-type E. coli, primary screen, bacterial rRNA inhibitor project, GFP/RFP fluorescence, OD600, single point; E. coli WT GFP vs humanized-ribosome RFP mutants, 24 h; hits give low values; DMSO median 0, no signal -100; GFP signal change (wild-type ribosome), % (test concentration not listed); hit rate 1.6% among 350,000; AID 720706, 2013;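 active means significant combined selectivity score with lowered wild-type GFP, culture density cut under 30%, mutant RFP and density less affected; inactive means any of these conditions unmet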
# F508del corr: F508del CFTR correction, initial screen, CFBE line, single point; CFBE cells, YFP halide quenching; stimulated with forskolin plus potentiator P3; % fluorescence drop versus neutral controls; activity (quench increase), % at 7.58 µM; hit rate 0.36% among 350,000; AID 720511, 2013;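 active means mean added fluorescence quench of at least 8% versus neutral control, with both replicates also reaching 8%; inconclusive means only one of the mean or replicate conditions met; inactive means mean below 8% and not both replicates reaching 8%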;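 further: cells transiently co-express mutant CFTR-F508del with the halide-sensitive YFP; corrector assay measuring rescue of mutant channel to the surface after 24 h compound exposure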
# * = called active by the depositor; u = inconclusive; x = no result given.
SMILES,ERAP1 HTS inh,SIRT5 inh,S100A4 MyoIIA,Ecoli rRNA inh,F508del corr
COc1cccc(S(=O)(=O)N[C@H]2CC[C@H](CCN)O[C@@H]2CO)c1,-1.3,-0.2,3.4,0.6,0.9
CCCCCC(=O)NC(=S)Nc1ccc(N2CCOCC2)cc1,2.2,-4.2,3.3,-27.5*,-1.8
COc1ccc(NS(=O)(=O)c2cc(C(=O)OC(C)C(=O)N3CCOCC3)ccc2Cl)cc1 (stereo unspecified),1.8,-4.5,-4.7,4.6,-1.5
O=C(Nc1ccc2c(c1)OCCO2)C1CCN(S(=O)(=O)c2ccc3c(c2)OCCO3)CC1,0.8,-2.3,2.6,-31.8*,x
Cc1cc(NCc2ccccn2)n2ncc(-c3ccccc3)c2n1,5.8,4.0,1.5,-37.9*,8.5*
CN(C)CCCNC(=O)C[C@@H]1CC[C@H](NC(=O)Cc2cccnc2)[C@H](CO)O1,0.9,2.2,-6.1,-1.4,-1.8
COc1ccc(NC(=O)CN(C)C(=O)CSc2ccc3c(c2)OCCO3)cc1,0.4,-0.1,-1.9,4.3,2.1
C[C@@H]1CN([C@H](C)CO)S(=O)(=O)c2ccc(C#CC3CCCC3)cc2O[C@@H]1CN(C)C(=O)Cc1ccccc1,-2.6,3.3,2.5,0.3,2.8
COc1ccc(Nc2c(-c3ccc(C)cc3)nc3cnccn23)cc1,x,18.0*,-1.5,-25.4,3.5
C[C@@H]1CCCCO[C@@H](CN(C)S(C)(=O)=O)[C@@H](C)CN([C@H](C)CO)C(=O)c2cc(NC(=O)c3ccccc3)ccc2O1,-1.0,2.3,-5.9,1.7,-0.7
COc1ccc(CCNC(=S)NCCc2c[nH]c3ccccc23)cc1,x,0.1,1.1,-33.2*,-0.3
Cc1ccc2nc(NC(=S)NC(=O)c3ccco3)sc2c1,-1.3,-1.7,3.2,-15.4*,2.8
C[C@H](CO)N1C[C@H](C)[C@H](CN(C)C)Oc2ncc(-c3ccccc3F)cc2C1=O,-6.3,17.2*,2.0,6.6,-0.2
COc1ccccc1NC(=O)N1CC(=O)N2[C@H](CO)[C@H](c3ccc(-c4ccc(F)cc4)cc3)[C@@H]2C1,1.4,3.0,109.9*,-2.6,-2.2
C[C@@H]1CCCCO[C@H](CN(C)C(=O)C2CCCCC2)[C@H](C)CN([C@@H](C)CO)C(=O)c2cc(NS(=O)(=O)c3ccc(F)cc3)ccc2O1,1.0,15.6*,21.9,-7.4,-0.3
Cc1ccc(S(=O)(=O)Nc2ccc3c(c2)CC(=O)N([C@H](C)CO)C[C@H](C)[C@H](CN(C)S(C)(=O)=O)O3)cc1,-2.9,2.3,-3.5,2.0,-1.4
C[C@H]1CN([C@@H](C)CO)S(=O)(=O)c2ccc(C#CC3CC3)cc2O[C@@H]1CN(C)Cc1ccccc1F,-3.3,17.4*,4.2,-3.3,0.4
CN(C)Cc1cn(CC[C@H]2CC[C@H](NC(=O)Cc3cccnc3)[C@H](CO)O2)nn1,4.4,1.3,93.8*,-1.7,0.9
C[C@@H]1CN([C@H](C)CO)C(=O)c2cccc(NC(=O)Nc3ccc4c(c3)OCO4)c2O[C@@H]1CN(C)C,-2.9,-4.3,-2.3,6.5,0.5
C[C@H](NC(=O)C[C@@H]1C[C@H]2c3cc(NC(=O)CN(C)C)ccc3O[C@H]2[C@H](CO)O1)c1ccccc1,-0.5,-0.3,1.2,-1.5,-0.4
CO[C@H]1CN(C)C(=O)c2cc(NC(C)=O)ccc2OC[C@@H](C)N(Cc2ccccn2)C[C@@H]1C,-2.1,-3.7,0.8,0.8,3.4
COc1ccc(Nc2nc(N)nc(CSC(=S)N3CCCCC3C)n2)cc1 (stereo unspecified),5.3,4.9,7.4,-22.4*,2.6
C[C@@H]1CN([C@H](C)CO)C(=O)Cc2cc(NS(=O)(=O)c3ccc(Cl)cc3)ccc2O[C@@H]1CN(C)Cc1ccc(Oc2ccccc2)cc1,-3.9,10.9,-4.8,3.1,2.0
Cc1ccc(S(=O)(=O)Nc2ccc3c(c2)CC(=O)N([C@H](C)CO)C[C@H](C)[C@@H](CN(C)C(=O)NC(C)C)O3)cc1,-0.1,-1.3,1.0,-2.4,0.1
C[C@H]1CCCCO[C@H](CN(C)S(=O)(=O)c2cccs2)[C@@H](C)CN([C@@H](C)CO)C(=O)c2cc(NC(=O)c3ccccc3)ccc2O1,x,x,x,-5.2,-0.2
SMILES,ERAP1 HTS inh,SIRT5 inh,S100A4 MyoIIA,Ecoli rRNA inh,F508del corr
Cc1c(C(=O)NNc2c(Cl)cccc2Cl)n(C)oc1=O,-0.8,-3.3,-6.0,-22.4*,-0.1
O=C(CN1C(=O)/C(=C/c2ccco2)SC1=S)Nc1ccc(C(=O)O)c(O)c1,19.9,62.0*,-32.2,-12.9,-3.8
CCOC(=O)N1CCN(C(=O)C2CCC(=O)N(CCCc3ccccc3)C2)CC1 (stereo unspecified),-2.6,-3.6,1.9,5.8,0.9
N=c1c2c(n(Cc3ccc(Cl)cc3)c3c1CCC3)CCC2,1.3,-0.7,1.6,-52.5*,-2.5
C[C@H]1CN([C@@H](C)CO)S(=O)(=O)c2ccc(C#CC3CCCC3)cc2O[C@H]1CN(C)C(=O)Cc1ccccc1,0.1,16.8*,1.1,5.6,5.1
O=C(Nc1cc(F)ccc1F)N1CC(=O)N2[C@@H](CO)[C@H](c3ccc(C#CC4CCCCC4)cc3)[C@@H]2C1,-2.9,17.7*,0.5,1.7,9.9*
O=C(CCl)N1c2ccccc2CCc2ccccc21,2.0,1.1,-0.2,8.7,1.5
O=C(CCn1c2c(c3ccccc31)CCCC2)NNC(=O)c1ccc(Cl)c([N+](=O)[O-])c1,9.8,26.9*,2.7,3.2,x
Oc1[nH]c2ccccc2c1N=Nc1nc(Nc2ccccc2)nc(N2CCOCC2)n1,70.2*,-1.2,0.5,19.4,-7.5
C[C@@H]1CCCCO[C@@H](CN(C)Cc2ccc(C(=O)O)cc2)[C@H](C)CN([C@H](C)CO)C(=O)c2cc(NS(=O)(=O)c3ccc(Cl)cc3)ccc2O1,-9.0,2.2,-6.4,-0.2,-0.1
Cc1cccc(N2CCc3c2nc2ccc(Br)cc2c3N)c1,4.2,-2.2,2.1,-49.3*,-0.5
COc1ccc(S(=O)(=O)N2CCCc3nc(C)c(C)cc32)cc1,-3.4,x,1.1,-14.7*,-2.3
O=S(=O)(c1ccc(Br)cc1)N1CCCc2ccccc21,0.2,-2.4,-3.3,0.3,10.8*
O=C(O)C[C@H]1C[C@H]2c3cc(NC(=O)Nc4ccccc4)ccc3O[C@H]2[C@H](CO)O1,-0.1,-2.9,-1.4,2.6,-3.3
O=[N+]([O-])c1ccccc1CCc1ccccc1[N+](=O)[O-],-2.5,-7.2,0.5,3.3,-0.4
CC(C)NC(=O)Nc1cccc2c1O[C@H](CN(C)C(=O)NC1CCCCC1)[C@H](C)CN([C@@H](C)CO)C2=O,4.5,-2.3,6.3,-0.6,-2.5
COC(=O)c1ccc(-c2noc(CN3CCCC(CNC(C)=O)C3)n2)cc1 (stereo unspecified),2.6,34.9*,2.1,3.3,-3.7
C[C@@H]1CCCCO[C@@H](CN(C)C(=O)C2CCCCC2)[C@@H](C)CN([C@H](C)CO)C(=O)c2cc(NC(=O)Nc3cccc4ccccc34)ccc2O1,0.9,0.9,108.5*,1.7,-1.4
